What all share (format): functional
Test [1] deals with Escherichia coli. Briefly: Antibacterial activity against Escherichia coli ATCC 25922 after 24 to 72 hrs by cup plate method. The method, boiled down: (§1)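 MIC by cup plate method on Mueller Hinton agar plates containing compound at 0 (control), 1, 2, 3, 5, 10, 15, 20, 30 or 40 µg/mL. Plates were prepared per NCCLS M7-A5 and incubated at 37 °C. They were examined after 24 h and, where necessary, incubated further for 72 h. The MIC was taken as the lowest concentration giving inhibition.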

The subject of test [2] is Bacillus subtilis. Kind of test: Antibacterial activity against Bacillus subtilis NCIM 2250 after 24 to 72 hrs by cup plate method. The method, boiled down:
as §1

The subject of test [3] is Bacillus subtilis. Briefly: Antibacterial activity against Bacillus subtilis NCIM 2250 after 48 hrs by agar cup plate method. The method in brief:
(§2)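 Agar cup plate diffusion with compounds dissolved in DMSO. Bacteria (B. subtilis, E. coli) were grown on Mueller Hinton agar at 37 ± 0.5 °C. Fungi (C. albicans, A. niger) were grown on Czapek Dox medium at 28 ± 0.5 °C. Incubation was 48 h. The read-out was the diameter of the inhibition zone, averaged over three independent determinations.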

The test system of test [4] is Aspergillus niger. Briefly: Antifungal activity against Aspergillus niger NCIM 545 after 24 to 72 hrs by cup plate method. The method, boiled down: as §1
Test [5] has as its system Aspergillus niger. Kind of test: Antifungal activity against Aspergillus niger NCIM 545 after 48 hrs by agar cup plate method. The method in brief: as §2
The subject of test [6] is Candida albicans. Briefly: Antifungal activity against Candida albicans MTCC 277 after 24 to 72 hrs by cup plate method. The method, boiled down:
as §1

Test [7] concerns Escherichia coli. Kind of test: Antibacterial activity against Escherichia coli ATCC 25922 after 48 hrs by agar cup plate method. The method, boiled down: as §2
Test [8] relates to Candida albicans. Kind of test: Antifungal activity against Candida albicans MTCC 277 after 48 hrs by agar cup plate method. The method in brief:
as §2

Values after ≈ are worked out from the molar mass of the structure shown.

On to `Clc1nc2ccccc2cc1Cn1cc(-c2ccccc2)nn1`, for which the MIC in test [1] is 15 µg/mL (≈ 46.8 µM); in test [2], 15 µg/mL (≈ 46.8 µM); in test [4], 20 µg/mL (≈ 62.3 µM); in test [6], 15 µg/mL (≈ 46.8 µM). Further, the “diameter of the inhibition zone (DIZ)” value in test [3] is 13.5 mm; in test [5], 10 mm; in test [7], 12 mm; in test [8], 16 mm.

Turning to `Cc1ccc2nc(Cl)c(Cn3cc(-c4ccccc4)nn3)cc2c1`, the MIC in test [1] is 15 µg/mL (≈ 44.8 µM); in test [2] it was 25 µg/mL (≈ 74.7 µM); in test [4], 10 µg/mL (≈ 29.9 µM); in test [6], 15 µg/mL (≈ 44.8 µM). The “diameter of the inhibition zone (DIZ)” value is reported as 11.4 mm in test [3], 16.1 mm in test [5], 14 mm in test [7] and 14.7 mm in test [8].

`CCc1cccc2cc(Cn3cc(-c4ccccc4)nn3)c(Cl)nc12`: the MIC in test [1] was found to be 15 µg/mL (≈ 43 µM); in test [2], 10 µg/mL (≈ 28.7 µM); in test [6] it was 15 µg/mL (≈ 43 µM). The figures for the “diameter of the inhibition zone (DIZ)” value in test [3], in test [7] and in test [8] were 16.1 mm, 15.9 mm and 14 mm, respectively.

Take `Cc1ccc2cc(Cn3cc(-c4ccccc4)nn3)c(Cl)nc2c1`: the MIC in test [1] came to 15 µg/mL (≈ 44.8 µM); in test [2], 10 µg/mL (≈ 29.9 µM); in test [6], 10 µg/mL (≈ 29.9 µM). Also, the “diameter of the inhibition zone (DIZ)” value in test [3] is reported as 16.6 mm; in test [7], 14 mm; in test [8], 16.4 mm.

Regarding `Cc1cccc2cc(Cn3cc(-c4ccccc4)nn3)c(Cl)nc12`, the MIC is 20 µg/mL (≈ 59.7 µM) in test [1], 20 µg/mL (≈ 59.7 µM) in test [2], 20 µg/mL (≈ 59.7 µM) in test [4] and 25 µg/mL (≈ 74.7 µM) in test [6]. For the same molecule, the “diameter of the inhibition zone (DIZ)” value worked out at 12 mm in test [3], 12.7 mm in test [5], 12 mm in test [7] and 13.4 mm in test [8].

With `COc1ccc2nc(Cl)c(Cn3cc(-c4ccccc4)nn3)cc2c1`, the MIC in test [2] was determined as 10 µg/mL (≈ 28.5 µM); in test [4], 15 µg/mL (≈ 42.8 µM); in test [6], 15 µg/mL (≈ 42.8 µM). Also, the “diameter of the inhibition zone (DIZ)” value in test [3] amounted to 16.7 mm; in test [5] it was 16.3 mm; in test [8], 15.7 mm.

Consider `COc1ccc2cc(Cn3cc(-c4ccccc4)nn3)c(Cl)nc2c1`, for which the MIC in test [1] was 10 µg/mL (≈ 28.5 µM); in test [2], 10 µg/mL (≈ 28.5 µM); in test [4], 20 µg/mL (≈ 57 µM); in test [6] it was 15 µg/mL (≈ 42.8 µM). Besides, the “diameter of the inhibition zone (DIZ)” value in test [3] turned out to be 16 mm; in test [7] it was 16.4 mm; in test [8] it was 14 mm.

For `CCOc1ccc2nc(Cl)c(Cn3cc(-c4ccccc4)nn3)cc2c1`, the “diameter of the inhibition zone (DIZ)” value in test [5] is on record as 12.8 mm; in test [8], 16.5 mm. In test [6], this molecule showed an MIC of 10 µg/mL (≈ 27.4 µM).

For the molecule `COC1=CC(=O)C[C@@H](C)[C@]12Oc1c(Cl)c(OC)cc(OC)c1C2=O` [GRISEOFULVIN], the entries for the “diameter of the inhibition zone (DIZ)” value in test [5] and in test [8] were 16.6 mm and 16.9 mm, respectively. In test [6], the MIC amounted to 5 µg/mL (≈ 14.2 µM).

For `CN[C@@H]1[C@H](O[C@H]2[C@H](O[C@H]3[C@H](O)[C@@H](O)[C@H](N=C(N)N)[C@@H](O)[C@@H]3N=C(N)N)O[C@@H](C)[C@]2(O)C=O)O[C@@H](CO)[C@H](O)[C@H]1O` [STREPTOMYCIN], the MIC in test [1], in test [2] and in test [4] was 5 µg/mL (≈ 8.6 µM) throughout. Further, the “diameter of the inhibition zone (DIZ)” value in test [3] is listed as 16.5 mm; in test [7], 16.1 mm.

Usually MIC stands for the lowest concentration found to suppress growth.

The record behind these values is ChEMBL document CHEMBL1177890, “Synthesis and biological evaluation of new 2-chloro-3-((4-phenyl-1H-1,2,3-triazol-1-yl)methyl)quinoline derivatives via click chemistry approach” (2010).
